CRFR2-BP antag: antagonists of CRF-binding protein/CRF-R2 receptor complex | AID 588475 | inhibition, % at 11.8 µM | HEK293 CRF-R2/CRF-BP, CRF-induced calcium fluorescence | 0.59% of 350,000 active;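 active means inhibition of the ligand-induced calcium signal above about 50% at the single tested concentration, limit read from the data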
KLK7 zymogen act: activators of human kallikrein-7 zymogen; purified proKLK7, EDANS-DABCYL substrate fluorescence; 100% is mature enzyme control, 0% vehicle; AID 652039; 0.9% of 370,000 active; activation, % at 7 µM; P49862;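 active means activation above the mean of all tested compounds plus 3 SD, computed per campaign excluding outliers beyond control limits, cut at about 13% in these data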
Target sequence (P49862 whole entry, looked up): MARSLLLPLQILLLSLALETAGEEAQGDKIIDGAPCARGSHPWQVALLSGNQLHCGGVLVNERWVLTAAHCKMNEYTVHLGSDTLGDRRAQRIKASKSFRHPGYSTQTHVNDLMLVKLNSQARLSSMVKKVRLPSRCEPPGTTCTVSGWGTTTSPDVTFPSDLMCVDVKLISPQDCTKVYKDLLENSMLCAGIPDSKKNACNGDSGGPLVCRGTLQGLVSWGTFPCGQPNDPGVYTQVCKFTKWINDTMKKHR
CRFR2-BP ag: CRF-BP/CRF-R2 complex agonism; HEK293 CRF-R2/CRF-BP, calcium dye fluorescence (FLIPR); percent of saturating CRF peptide response; activation, % at 13.2 µM; 0.46% of 350,000 active; AID 588473;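 active means activation of at least 50%, plus an integration ratio under a set limit after plate pattern correction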
CendR NRP1 mod: NRP-1/CendR interaction modulation | inhibition, % at 25 µM | 0.85% of 360,000 active | FAM-RPARPAR peptide binding to NRP-1, fluorescence polarization | O14786 | AID 602438;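 active means inhibition or corrected inhibition above about 18%, plus a signal ratio from 0.5 to 1.5, limit read from the data, passing the limit was not always enough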
DDE Tn6 FP inh: DD(E)-Tn6 binding inhibition, primary FP screen | P02675 | Fibrin DD(E) TRITC-Tn6 fluorescence polarization displacement | inhibition, % at 8.3 µM | 0.21% of 370,000 active | AID 720509;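 active means inhibition above a per-campaign cutoff: mean of compounds within control limits plus 3 SD, cut at about 15% in these data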
Tn7 DDE FP: DD(E)-Tn7 binding inhibition, primary FP screen; P02675; 0.13% of 370,000 active; FP displacement of FITC-Tn7 peptide from fibrin DD(E); 0% = median of compound wells per plate; inhibition, % at 8.3 µM;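 active means inhibition above the mean of compounds falling within the control limits plus 3 SD of them, cut at about 14% in these data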
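System: human fibrin DD(E); quantity: Fibrin-DD(E) at 2 µM final; also added: fluorescent Tn7 probe at 0.1 µM; compound dosing: single nominal test concentration of 8.3 µM per compound; schedule: 10 min preincubation, 3 h with tracer, room temperature; detection: fluorescence polarization of the labelled Tn7 tracer; repeats: one replicate per compound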
A number is an active result; n = inactive; x = not tested or not shown. Hits are enriched below; roughly 2.9% of the tested compounds scored in any of these assays.

SMILES	CRFR2-BP antag	KLK7 zymogen act	CRFR2-BP ag	CendR NRP1 mod	DDE Tn6 FP inh	Tn7 DDE FP
CCOc1ccc(NC(=O)CSc2nnc(COc3c(C)cccc3C)o2)cc1	n	n	n	24	n	n
O=C(CC(c1ccccc1)c1ccccc1O)NCc1ccccc1Cl (stereo not drawn)	67	n	n	n	n	n
O=C(NC1CCCCN(Cc2ccc(Cl)cc2)C1=O)C1C2CC3CC(C2)CC1C3 (stereo not drawn)	x	n	x	x	n	n
Cc1ccc([C@H]2C(C(=O)O)=CC[C@@H](c3cccc(C)c3)N2S(=O)(=O)c2ccc(C)cc2)cc1	n	n	n	n	n	n
Cc1cc(C)c(Nc2cc(S(=O)(=O)O)c(N)c3c2C(=O)c2ccccc2C3=O)c(C)c1	53	n	n	n	n	n
COc1cccc(CNC(=O)[C@H]2CCCN2C(=O)[C@H]2CCCN2C(=O)c2ccc(C)c(C)c2)c1	x	n	x	x	n	n
COc1ccc(CN(CCCN2CCOCC2)C(=O)Nc2cccc(Cl)c2)cc1OC	n	n	n	27	n	n
COC(=O)[C@]12C[C@H](CC(=O)NCC3CCCCC3)C(=O)N(Cc3ccc(Cl)cc3Cl)C1=C[C@H](C(C)C)O[C@@H]2C1CC1	x	n	x	x	n	n
CN(C)c1ccc(C(=O)OCc2cc(=O)n3ccsc3n2)cc1	n	n	n	23	n	n
CC1CCc2c(C(=O)Nc3ccccn3)csc2C1 (stereo not drawn)	57	n	n	n	n	n
CC(CCN1CCC(C(O)(c2ccccc2)c2ccccc2)CC1)Oc1ccccc1C#N (stereo not drawn)	x	n	x	x	n	n
COc1cccc(C2C3CN(C)CC=C3C(C#N)=C(N)C2(C#N)C#N)c1OC (stereo not drawn)	n	n	72	n	n	n
O=C(N/N=C\c1c(O)ccc2ccccc12)c1ccc(S(=O)(=O)N2CCCCC2)cc1	n	n	203	n	n	n
COC(=O)[C@H]1C[C@@]2(N3CCCCC3)c3ccccc3N(C(=O)OC(C)(C)C)[C@H]2N1C(=O)OC(C)(C)C	x	n	x	x	n	n
C=CCn1c(SCC(=O)C(C)(C)C)nnc1-c1ccc(Cl)cc1	x	n	x	x	n	n
COC(=O)C1CN(C2CCCC2)CCS(=O)(=O)N1Cc1ccc(Cl)cc1 (stereo not drawn)	x	n	x	x	n	n
COc1ccc(C2CC(c3ccccc3C(F)(F)F)=NN2c2ccc(S(N)(=O)=O)cc2)cc1 (stereo not drawn)	58.8	n	n	n	n	n
Cc1ccc(OCC(=O)Nc2cc(Cl)ccc2-n2cncn2)c(C)c1	n	n	n	n	n	n
C/C=C\C(=O)Nc1cccc(C2=NOC3(C2)C[C@H](C(N)=O)N(C(=O)/C=C/CC)C3)c1 (stereo partly drawn)	n	n	n	n	n	n
CCCCCCc1cc2cc(C(=O)Nc3ccccc3)c(=O)oc2cc1O	n	n	n	n	n	n
CCCS(=O)(=O)N1CCC(C(=O)NC2CCCC(C)C2C)CC1 (stereo not drawn)	n	n	n	25.9	n	n
COC(=O)CCC(=O)OC1(C)C(=O)C=C2C=C(C3CC3)N(Cc3ccco3)C=C2C1=O (stereo not drawn)	n	n	n	35.6	n	n
CCC(=O)Nc1cccc(C(=O)/C=C/c2cccs2)c1	n	n	n	27.3	n	n
CCn1c(Cc2cccs2)nnc1SCC(=O)Nc1ccccc1-c1ccccc1	x	n	x	x	n	n
CC(C)CCN=Cc1c(O)n(-c2ccccc2)c(=O)c2ccccc12	n	n	n	n	n	n
SMILES	CRFR2-BP antag	KLK7 zymogen act	CRFR2-BP ag	CendR NRP1 mod	DDE Tn6 FP inh	Tn7 DDE FP
CC/C(=C1/C(=O)CC(C)(C)C(C(=O)OC)C1=O)N1CCCC1 (stereo not drawn)	n	n	n	35.0	n	n
CC(=O)Nc1ccc(Sc2ncccc2C(=O)Nc2ccc(OC(F)(F)F)cc2)cn1	n	n	130.0	n	n	n
COc1ccc(OC)c(NC(=O)Nc2c(O)ccc3ccccc23)c1	n	n	n	n	n	n
CCOC(=O)c1[nH]cnc1C(=O)N1CCC(C)CC1	n	n	n	n	n	n
O=C1C(F)=CC(COC(c2ccccc2)(c2ccccc2)c2ccccc2)OC1n1cc(F)c(=O)[nH]c1=O (stereo not drawn)	n	n	55	n	n	n
CC(NC(=O)Cc1ccc(NC2=NC3CS(=O)(=O)CC3S2)cc1)c1ccccc1 (stereo not drawn)	n	n	n	n	n	n
